An excerpt weighted towards active compounds, which were near 3.5% of everything screened.
Apaf-1 inh: human Apaf-1 inhibition; inhibition, % at 20 µM; actives 0.71% (n = 330,000); AID 489030; reconstituted apoptosome caspase-3 activity, DEVD-Rh110 fluorescence; active = inhibition of at least 40% at 20 µM;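 also: plate controls were DMSO wells for no effect and DEVD-CHO caspase inhibitor wells for full effect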
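Medium: Hepes buffer, pH 7.5 / System: biochemical Apaf-1 apoptosome reconstitution / Measured by: Rh110 fluorescence, excitation 480 nm, emission 540 nm / Times: compound with Apaf-1, dATP, procaspase-3 30 min, then 50 min reaction, room temperature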
pPAFAH FP inh: inhibitors of human plasma PAF acetylhydrolase (pPAFAH); recombinant pPAFAH, FP-rhodamine probe fluorescence polarization; inhibition, % at 3.39 µM; Q13093; actives 1.5% (n = 330,000);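 active = inhibition above the mean inhibition across the screen plus 3 SD, cut at about 25% in these data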;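 also: inhibitors block binding of the rhodamine activity-based probe so polarization drops; 0% = enzyme with DMSO and 100% = wells lacking pPAFAH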
Target sequence (Q13093 whole entry, looked up): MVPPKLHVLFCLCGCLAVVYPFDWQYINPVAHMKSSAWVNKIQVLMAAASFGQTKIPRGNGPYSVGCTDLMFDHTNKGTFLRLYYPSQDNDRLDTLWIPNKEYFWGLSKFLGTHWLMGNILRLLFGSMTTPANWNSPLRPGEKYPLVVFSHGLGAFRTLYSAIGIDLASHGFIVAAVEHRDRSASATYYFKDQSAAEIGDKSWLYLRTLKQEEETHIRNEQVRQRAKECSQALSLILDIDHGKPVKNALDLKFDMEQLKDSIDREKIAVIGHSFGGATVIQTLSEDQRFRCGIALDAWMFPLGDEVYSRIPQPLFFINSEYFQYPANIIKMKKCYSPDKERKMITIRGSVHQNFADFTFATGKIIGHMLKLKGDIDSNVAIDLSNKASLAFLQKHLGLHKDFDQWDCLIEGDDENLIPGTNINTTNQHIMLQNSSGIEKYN
PAFAH1B2 FP inh: PAFAH1B2 (human) inhibition. actives 1.2% (n = 340,000). inhibition, % at 3.39 µM. P68402. AID 492953. recombinant PAFAH1B2, FP-rhodamine activity probe, fluorescence polarization;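 active = inhibition above the mean of all tested compounds plus 3 SD, cut at about 24% in these data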;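 also: 0% = enzyme with DMSO and 100% = wells lacking PAFAH1B2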
Target sequence (P68402 whole entry, looked up): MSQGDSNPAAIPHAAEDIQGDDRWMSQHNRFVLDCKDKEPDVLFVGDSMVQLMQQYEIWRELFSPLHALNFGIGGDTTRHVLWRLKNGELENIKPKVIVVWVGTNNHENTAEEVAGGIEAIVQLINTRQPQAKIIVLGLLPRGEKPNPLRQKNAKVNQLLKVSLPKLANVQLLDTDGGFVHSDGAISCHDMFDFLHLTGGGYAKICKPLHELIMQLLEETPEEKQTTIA
PAFAH1B3 FP inh: blocks human PAF acetylhydrolase 1B catalytic subunit 3; recombinant PAFAH1B3, FP-rhodamine probe, fluorescence polarization; inhibition, % at 3.39 µM; actives 0.28% (n = 340,000);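 active = inhibition above the screen-wide average of all tested compounds plus 3 SD, cut at about 25% in these data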;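 also: 0% = enzyme with DMSO only and 100% = wells lacking PAFAH1B3 protein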
PAFAH2 FP inh: inhibitors of human PAFAH2; Q99487; recombinant PAFAH2, FP-rhodamine activity probe, fluorescence polarization; inhibition, % at 3.39 µM; actives 0.99% (n = 340,000);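 active = inhibition above the mean over all tested compounds plus 3 SD, cut at about 30% in these data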;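 also: inhibitors block probe labeling of enzyme so polarization drops; 0% = enzyme with DMSO and 100% = wells lacking PAFAH2 protein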
PREPL inh: inhibitors of human prolyl oligopeptidase-like enzyme PREPL; recombinant PREPL, fluorescence polarization activity-based probe; inhibition, % at 5.96 µM; actives 0.68% (n = 320,000);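 also: 0% = enzyme with DMSO and 100% = wells lacking enzyme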
PREPL confirm: human PREPL inhibition, confirmation; recombinant PREPL, fluorescence polarization activity probe; AID 2803; shares compounds with PREPL inh; actives 67% (n = 2,000); inhibition, % at 5.96 µM;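 also: 0% = protein with DMSO and 100% = wells lacking protein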
pPAFAH FP conf: pPAFAH (human) inhibition, confirmed | recombinant pPAFAH, FP-Rh probe fluorescence polarization | shares compounds with pPAFAH FP inh | actives 72% (n = 2,300) | inhibition, % at 3.39 µM;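 active = mean inhibition of the triplicate above the hit cutoff set for the earlier primary screen, cut at about 25% in these data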;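 also: 0% = enzyme with DMSO and 100% = wells lacking pPAFAH enzyme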
Apaf-1 inh conf: confirmation of Apaf-1 inhibitors. AID 504614. shares compounds with Apaf-1 inh. inhibition, % at 20 µM. reconstituted apoptosome, caspase-3 DEVD-Rh110 fluorescence. actives 25% (n = 1,800);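 active = mean inhibition of at least 40% at 20 µM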;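 also: plate controls were DMSO wells for no effect and DEVD-CHO caspase inhibitor control wells for full effect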
Rh110 quench: Rh110 signal interference in Apaf-1 inhibitor counter-screen; activation (fluorescence interference), % at 20 µM; AID 504615; shares compounds with Apaf-1 inh; 1,800 tested, under 10 active; Rh110 fluorescence interference, quenched caspase reaction;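 active = signal rise of 40% or more at 20 µM, treated as a fluorescence artifact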
Apaf1 inh interf: shows fluorescence interference in the Apaf-1 inhibitor assay format; shares compounds with Apaf-1 inh; fluorescence interference counterscreen, Apaf-1 assay format; IC50, µM; 460 tested, under 10 active; call rule not given here
PAFAH1B3 confirm: PAFAH1B3 (human) inhibition, confirmed; actives 30% (n = 390); shares compounds with PAFAH1B3 FP inh; AID 493032; recombinant PAFAH1B3, FP-Rh activity-based probe, fluorescence polarization; inhibition, % at 3.39 µM;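 active = average inhibition over triplicate runs above the hit cutoff set in the earlier primary screen, cut at about 25% in these data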;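 also: 0% = enzyme with DMSO and 100% = wells lacking PAFAH1B3 protein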
* hit, by the source's call; x = no result given. Rule as the data show it, unless noted: active = inhibition above about 43%; inactive = the rest.

SMILES	Apaf-1 inh	pPAFAH FP inh	PAFAH1B2 FP inh	PAFAH1B3 FP inh	PAFAH2 FP inh	PREPL inh	PREPL confirm	pPAFAH FP conf	Apaf-1 inh conf	Rh110 quench	others
O=C(C[C@@H]1C/C=C\C[C@H](Cc2ccc(F)cc2)C(=O)OC[C@@H]2CCCN2C1=O)N[C@H](CO)Cc1ccccc1	9.4	2.2	23.0	-9.7	9.2	33.9	x	x	x	x
CCCCCCCCCCCCCCCC[n+]1cccc2ccccc21	91.1*	56.5*	-7.5	-1.1	-3.4	56.2*	41.8	32.6*	x	x
COc1cccc(-c2noc(-c3ccc(Br)o3)n2)c1	1.0	5.8	4.5	6.0	3.5	-4.9	x	x	x	x
Cc1cc(C)c2nc(C)cc(N/N=C/c3ccc(O)cc3)c2c1	31.0	3.2	-2.4	10.6	0.6	71.7*	68.4*	x	x	x
O=C(N/N=C/c1cc(Cl)c(O)c(Cl)c1)c1cc2c(ccc3ccccc32)o1	14.2	61.1*	36.4*	21.2	44.7*	59.0*	68.5*	70.0*	x	x
CCCCC1=CC2=CC(=O)C(C)(OC(=O)CC)C(=O)C2=CN1C(CO)CO (centres undefined)	16.6	4.7	5.0	5.3	3.5	-0.8	x	x	x	x
CC(C)[C@@H]1CN=C(N)N1C[C@@H]1CCCN1C[C@H](C)N1C[C@@H](Cc2ccccc2)N(CCc2ccc(Cl)c(Cl)c2)C1=N	53.9*	-2.1	4.3	3.7	2.9	63.1*	61.2*	x	13.1	-0.6
CCN1C(=O)CC(c2ccccc2)N(C2CCCC2)c2nc(Nc3ccc(C(=O)NC4CCN(C)CC4)cc3OC)ncc21 (centres undefined)	69.5*	-7.3	0.0	6.5	-4.6	47.5*	50.3*	x	23.1	6.8
Oc1ccc(/C=N/n2c(-c3ccco3)csc2=Nc2cccnc2)c(O)c1	11.3	19.3	9.0	10.3	9.7	32.6	x	x	x	x
C[C@@H]1O[C@@H](Oc2c(-c3cc(O)c(O)c(O)c3)oc3cc(O)cc(O)c3c2=O)[C@H](O)[C@H](O)[C@H]1O	-2.7	-0.8	5.2	44.1*	-40.3	47.6*	20.0	x	x	x	PAFAH1B3 confirm=21.9
C[C@@H](CN1CCC[C@H]1CN1C(N)=NC[C@@H]1Cc1ccccc1)N1C[C@@H](Cc2ccccc2)N(CCc2ccc(Cl)c(Cl)c2)C1=N	74.4*	-2.4	4.8	-0.2	3.8	45.9*	37.5	x	29.4	4.6
Cn1c(=O)cc2c3c(c(N4CCCCC4)ccc31)C(=O)c1ccccc1-2	7.2	54.5*	x	x	x	54.9*	57.4*	28.3*	x	x
CCc1ccccc1OCC(=O)OCC(=O)Nc1cc(C)on1	-2.5	3.5	6.0	7.2	1.6	7.5	x	x	x	x
C=CCn1cc(C(=O)OCC)c(=O)c2ccc(F)cc21	-7.5	-1.1	-1.0	-0.8	4.9	0.8	x	x	x	x
O=C(Nc1cccc(C(F)(F)F)c1)c1ccc2nc(-c3ccco3)c(-c3ccco3)nc2c1	65.8*	69.7*	14.5	29.5*	30.8*	28.6	x	76.7*	43.6*	1.7	Apaf1 inh interf=>100
O=C1N[C@@H](Cc2ccccc2)C(=O)N2[C@H]3Nc4ccccc4[C@@]3([C@]34C[C@H]5C(=O)N[C@@H](Cc6ccccc6)C(=O)N5[C@H]3Nc3ccccc34)C[C@@H]12	6.5	6.1	x	x	x	32.4	x	x	x	x
CCCCCCCCCCCCCCCC[N+](C)(C)CCN(Cc1ccc(OC)cc1)c1ncccn1	97.5*	31.8*	2.0	10.8	14.1	60.1*	63.3*	x	91.6*	30.3	Apaf1 inh interf=>100
CC1CC(c2ccccc2)=Nc2ccccc2N1 (centres undefined)	8.6	-1.0	6.8	9.8	-1.3	-7.1	x	x	x	x
NC(=O)c1ncn([C@@H]2O[C@H](CNCc3ccc(OCC(=O)Nc4nccs4)cc3)[C@@H](O)[C@H]2O)n1	x	x	9.2	6.5	-1.3	x	x	x	x	x
Cc1ccc(O)c(CP(=O)(c2ccccc2)c2ccccc2)c1	-8.4	10.0	-1.6	-3.4	-0.6	2.2	x	x	x	x
O=c1cc(-c2ccc(O)c(O)c2)oc2c1ccc1ccccc12	22.0	77.9*	14.2	33.6*	48.0*	51.7*	33.0	81.7*	x	x
CCCC(=Nc1ccc(N)cc1)C1=C(O)C(C(=O)OC)C(C)(C)CC1=O (centres undefined)	67.0*	40.1*	3.7	12.7	16.5	30.8	x	4.9	-0.8	-5.6
CC(C)[C@H](CN1CCC[C@H]1CN1C(N)=NC[C@@H]1Cc1ccccc1)N1C[C@@H](Cc2ccccc2)N(CCc2ccc(Cl)c(Cl)c2)C1=N	82.3*	-2.3	0.6	11.8	-2.0	53.2*	53.4*	x	39.5	7.8
C#CCOCCOCCOCCNc1nc(N2CCN(C(=O)[C@H]([C@@H](C)CC)n3cc([C@@H](N)Cc4ccc(O)cc4)nn3)CC2)nc(N2CCN(C(=O)[C@H](Cc3cc4ccccc4[nH]3)n3cc([C@@H](N)CC(C)C)nn3)CC2)n1	63.0*	5.9	3.0	-3.9	3.3	58.3*	58.9*	x	30.4	-3.5
C#CCOCCOCCOCCNc1nc(N2CCN(C(=O)[C@H](CCCCN)n3cc([C@@H](N)C(C)CC)nn3)CC2)nc(N2CCN(C(=O)[C@H](Cc3cc4ccccc4[nH]3)n3cc([C@@H](N)C(C)CC)nn3)CC2)n1 (some centres undefined)	53.3*	-2.4	-2.5	7.8	2.0	57.1*	53.2*	x	3.6	-7.2
SMILES	Apaf-1 inh	pPAFAH FP inh	PAFAH1B2 FP inh	PAFAH1B3 FP inh	PAFAH2 FP inh	PREPL inh	PREPL confirm	pPAFAH FP conf	Apaf-1 inh conf	Rh110 quench	others
CC(=O)Oc1ccc2c(c1)Oc1cc(OC(C)=O)ccc1C21OC(=O)c2ccccc21	-258.8	99.3*	110.3*	129.0*	123.8*	95.2*	112.2*	89.6*	x	x
CC(C)(C)n1ncc2c(=O)n(Cc3ccccc3Br)cnc21	10.8	-0.2	3.9	-0.6	3.7	16.6	x	x	x	x
CCCCCCCCCCCCCCCC[n+]1ccc(/C=N/O)cc1	79.8*	50.3*	32.7*	61.0*	27.1	40.7	x	39.7*	57.9*	17.0	Apaf1 inh interf=>100
CN(C(=O)Nc1cnccc1C(F)(F)F)C1CCCCC1	1.2	-4.6	5.5	-1.6	1.8	5.1	x	x	x	x
COc1ccc(CN2CCCC(C(=O)c3ccc4c(c3)OCO4)C2)c(F)c1 (centres undefined)	13.8	5.3	2.1	2.4	5.8	-7.9	x	x	x	x
COC(=O)C1=C(C)N(Cc2ccccc2)C(=NCc2cc(OC)c(OC)c(OC)c2)N[C@H]1c1ccccc1	7.8	4.6	-0.7	2.0	-1.9	22.6	x	x	x	x
